Data as given in article PMC10774712 (RSC Advances, 2024).
Entries after “also recorded” stand apart in the source; their conditions may differ.

Tests used:
[1] = tested on: NCI 60 cancer cell lines; assay: NCI 60 cell panel anti-proliferative assay; assay type: cell-based, human; conditions: 10 μM single dose
[2] = tested on: HOP-92; assay: NCI 60 SRB assay; assay type: cell-based; conditions: Homo sapiens, HOP-92, read-out: growth inhibition
[3] = target: EGFR tyrosine kinase (Homo sapiens, UniProt P00533); assay: In vitro EGFR tyrosine kinase activity; assay type: biochemical; conditions: read-out: EGFR ± SD IC50
[4] = tested on: P-glycoprotein; assay: Quantitative real time PCR for P-glycoprotein; assay type: cell-based; conditions: MDA-MB-468/ADR cells, 72 h, in comparison to the control (1)
Summary of the method: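 P-gp gene expression measured by real-time RT-PCR in 1 × 10⁵ MDA-MB-468 cells. Cells exposed to test compound at 0.125, 0.250, 0.500 and 1.000 μM for 72 h. Expression reported as fold change relative to untreated control, set at 1.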

[5] = tested on: DOX/MDA-MB-468 cells; assay: MTT cytotoxicity in drug-resistant DOX/MDA-MB-468 cell line; assay type: cell-based; conditions: read-out: IC50 DOX/MDA-MB-468, drug-resistant DOX/MDA-MB-468 cells
[6] = tested on: MDA-MB-468 cells; assay: Cell cycle analysis; assay type: cell-based; conditions: for cell cycle arrest (in words): MDA-MB-468
Summary of the method: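 Cells plated at 4 × 10⁶ per T75 flask and treated with test compound for 24 and 48 h. Harvested by trypsinisation, washed in PBS and fixed in ice-cold absolute alcohol. DNA stained with a commercial cell-cycle DNA reagent kit per the maker's instructions. Phase distribution determined by flow cytometry.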

[7] = tested on: MDA-MB-468 cells; assay: Annexin-V-FITC/PI apoptosis assay; assay type: cell-based
Summary of the method: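 MDA-MB-468 cells seeded at 4 × 10⁶ per T75 flask and exposed to test compound for 24 and 48 h, with a DMSO control. Cells trypsinised; 0.5 × 10⁶ cells washed twice in PBS and stained with 5 μl annexin V-FITC plus 5 μl PI in 1× binding buffer, 15 min, room temperature, dark. Read by flow cytometry; early, late and total apoptotic fractions scored.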

[8] = tested on: male Wistar rats; assay: Toxicological study / calculation of LD50; assay type: in vivo, rat
Summary of the method: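 Adult male Wistar rats, 200 ± 20 g, acclimatised 7 days at 22 ± 3 °C under a natural light cycle and fasted 18 h before dosing. Single dose of test compound in 0.5 mL DMSO. Five dose levels given to groups of five rats.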

Compound | antiproliferative activity (in words) ([1]; most of the cancer cell lines) | inhibition at 10 µM [2] | IC50 [3] | MDA-MB-468 P-glycoprotein fold change [4] | IC50 [5] | cell cycle arrest (in words) [6] | cells in S phase (%DIP S) ([6]; MDA-MB-468, compound at its IC50, control 22.98%) | cells in G1 phase (%DIP G1) ([6]; MDA-MB-468, compound at its IC50, control 52.76%) | cell cycle arrest (in words) ([6]; listed as 16a) | apoptosis induction (in words) ([7]; MDA-MB-468) | late cellular apoptosis ([7]; MDA-MB-468, IC50 of compound, DMSO control 0.27%) | early/primary apoptosis ([7]; MDA-MB-468, IC50 of compound, DMSO control 0.39%, lower right quadrant) | total apoptosis ([7]; MDA-MB-468, IC50 of compound, DMSO control 2.09%) | late apoptosis ([7]; MDA-MB-468, IC50 of compound, control 0.25%, upper right quadrant) | time to death ([8]; 1000 mg kg^−1) | toxic signs ([8]; 1000 mg kg^−1, after intraperitoneal injection) | effect on the animals ([8]; doses 55, 90 and 100 mg kg^−1) | cell growth inhibition ([1]; some melanoma, ovarian, renal and breast cancer cell lines)
CSc1nc(-c2ccc(Cl)cc2)c2c(NC(=O)c3ccccc3)nnc-2[nH]1 [Compound 6, N-(4-(4-Chlorophenyl)-6-(methylthio)-7H-pyrazolo[3,4-d]pyrimidin-3-yl)benzamide] | poor antiproliferative activity | > 100% |  |  |  |  |  |  |  |  |  |  |  |  |  |  |  | 
Ethyl 1-(3-benzamido-4-(4-chlorophenyl)-7H-pyrazolo[3,4-d]pyrimidin-6-yl)-5-(2,4-dichlorophenyl)-3-oxo-2,3-dihydro-1H-pyrazole-4-carboxylate [Compound 16] |  |  | 34 ± 2 nM | 0.449 fold | 844 nM | cell cycle arrest at the S phase; also recorded: G1 and S phases arrest pattern | 28.16% | 57.41% | induce cell cycle arrest with concurrent increase in G1 and S population | increased the percentage of apoptotic cells in a time-dependent manner | 54.61% | 18.08% | 46.59% | 31.47% | ≤ 7 days | abdominal muscle contractions and ataxia signs | does not produce any significant effect | 
N-(4-(4-Chlorophenyl)-6-(4-cyano-5-(2,4-dichlorophenyl)-3-oxo-2,3-dihydro-1H-pyrazol-1-yl)-7H-pyrazolo[3,4-d]pyrimidin-3-yl)benzamide [Compound 15] |  |  | 135 ± 6 nM | 0.301 fold | 267 nM |  |  |  |  |  |  |  |  |  |  |  |  | above 100%
